Results reported in ChEMBL document CHEMBL4219031, “Identification and Characterization of Von Hippel-Lindau-Recruiting Proteolysis Targeting Chimeras (PROTACs) of TANK-Binding Kinase 1” (J Med Chem, 2018).

Assays:
[1] = molecular target: T1, von Hippel-Lindau disease tumor suppressor/Serine/threonine-protein kinase TBK1 (Homo sapiens, UniProt Q9UHD2+P40337); assay: Induction of VHL-mediated TBK1 degradation in human Panc02.13 cells after 16 hrs by Western blot method relative to control; format: cell-based
How it was run: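 Panc02.13 cells grown in RPMI-1640 with 15% FBS and 10 units/mL human recombinant insulin, exposed to compound for 16 h. For phospho-IRF3 read-out, TLR3 agonist Poly I:C added for the final 3 h. Cells lysed in RIPA buffer with protease/phosphatase inhibitors, lysates clarified at 16,000g, run on SDS-PAGE and immunoblotted for TBK1, pIRF3 and GAPDH.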
Target sequence in this assay (P40337 whole entry, looked up, one chain of several): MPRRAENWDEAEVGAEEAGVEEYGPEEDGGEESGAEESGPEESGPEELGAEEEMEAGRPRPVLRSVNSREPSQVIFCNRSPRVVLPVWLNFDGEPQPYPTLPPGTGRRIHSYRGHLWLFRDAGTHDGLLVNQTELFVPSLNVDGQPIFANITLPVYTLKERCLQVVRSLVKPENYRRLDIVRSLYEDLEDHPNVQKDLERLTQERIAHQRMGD

[2] = molecular target: T1, von Hippel-Lindau disease tumor suppressor/Serine/threonine-protein kinase TBK1; assay: Induction of VHL-mediated TBK1 degradation in human Panc02.13 cells after 16 hrs by Western blot method; format: cell-based
How it was run: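 For phospho-IRF3 read-out, TLR3 agonist Poly I:C added for the final 3 h. Cells lysed in RIPA buffer with protease/phosphatase inhibitors, lysates clarified at 16,000g, run on SDS-PAGE and immunoblotted for TBK1, pIRF3 and GAPDH.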
Target sequence in this assay (P40337 whole entry, one chain of several): as the sequence (P40337 whole entry, looked up, one chain of several) above

[3] = molecular target: T2, Serine/threonine-protein kinase TBK1 (Homo sapiens, UniProt Q9UHD2); assay: Binding affinity to human full length wild-type TBK1 expressed in mammalian expression system
T2 sequence (Q9UHD2 whole entry): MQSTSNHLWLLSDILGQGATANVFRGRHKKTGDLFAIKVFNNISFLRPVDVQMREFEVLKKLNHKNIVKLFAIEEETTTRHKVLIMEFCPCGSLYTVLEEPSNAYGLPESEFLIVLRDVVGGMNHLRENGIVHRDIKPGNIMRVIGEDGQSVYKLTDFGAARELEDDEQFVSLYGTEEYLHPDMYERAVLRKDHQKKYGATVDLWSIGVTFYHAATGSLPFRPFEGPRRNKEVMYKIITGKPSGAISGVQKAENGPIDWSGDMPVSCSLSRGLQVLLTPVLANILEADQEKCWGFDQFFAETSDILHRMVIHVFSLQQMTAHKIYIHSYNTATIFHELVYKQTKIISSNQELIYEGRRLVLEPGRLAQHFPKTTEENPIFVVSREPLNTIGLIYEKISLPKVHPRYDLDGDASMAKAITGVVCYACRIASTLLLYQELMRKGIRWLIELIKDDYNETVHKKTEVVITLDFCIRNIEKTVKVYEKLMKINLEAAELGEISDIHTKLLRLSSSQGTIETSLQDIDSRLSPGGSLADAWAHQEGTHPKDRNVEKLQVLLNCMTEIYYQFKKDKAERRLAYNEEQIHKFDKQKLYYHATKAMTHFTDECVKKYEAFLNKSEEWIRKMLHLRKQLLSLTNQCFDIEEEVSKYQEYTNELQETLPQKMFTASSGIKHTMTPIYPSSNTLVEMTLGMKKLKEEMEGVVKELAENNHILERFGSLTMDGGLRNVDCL

[4] = molecular target: von Hippel-Lindau disease tumor suppressor/Elongin-C/Elongin-B/HIF1A (Homo sapiens, UniProt P40337+Q15369+Q15370+Q16665); assay: Inhibition of His-tagged VHL/elongin B/elongin C (unknown origin) interaction with HIF1alpha preincubated for 10 mins followed by fluorescin labelled HIF1alpha peptide addition measured after 2 hrs by fluorescence polarization assay; format: protein-complex assay
Sequence of von Hippel-Lindau disease tumor suppressor/Elongin-C/Elongin-B/HIF1A (P40337 whole entry, looked up): as the sequence (P40337 whole entry, looked up, one chain of several) above
Sequence of von Hippel-Lindau disease tumor suppressor/Elongin-C/Elongin-B/HIF1A (Q15369 whole entry, looked up): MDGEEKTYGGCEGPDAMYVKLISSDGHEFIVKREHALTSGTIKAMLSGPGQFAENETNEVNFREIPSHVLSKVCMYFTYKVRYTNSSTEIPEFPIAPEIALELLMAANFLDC
Sequence of von Hippel-Lindau disease tumor suppressor/Elongin-C/Elongin-B/HIF1A (Q15370 whole entry, looked up): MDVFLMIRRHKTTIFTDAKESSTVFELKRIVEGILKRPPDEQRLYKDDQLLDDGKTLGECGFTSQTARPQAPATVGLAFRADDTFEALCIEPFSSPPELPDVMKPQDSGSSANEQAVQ
Sequence of von Hippel-Lindau disease tumor suppressor/Elongin-C/Elongin-B/HIF1A (Q16665 whole entry, looked up): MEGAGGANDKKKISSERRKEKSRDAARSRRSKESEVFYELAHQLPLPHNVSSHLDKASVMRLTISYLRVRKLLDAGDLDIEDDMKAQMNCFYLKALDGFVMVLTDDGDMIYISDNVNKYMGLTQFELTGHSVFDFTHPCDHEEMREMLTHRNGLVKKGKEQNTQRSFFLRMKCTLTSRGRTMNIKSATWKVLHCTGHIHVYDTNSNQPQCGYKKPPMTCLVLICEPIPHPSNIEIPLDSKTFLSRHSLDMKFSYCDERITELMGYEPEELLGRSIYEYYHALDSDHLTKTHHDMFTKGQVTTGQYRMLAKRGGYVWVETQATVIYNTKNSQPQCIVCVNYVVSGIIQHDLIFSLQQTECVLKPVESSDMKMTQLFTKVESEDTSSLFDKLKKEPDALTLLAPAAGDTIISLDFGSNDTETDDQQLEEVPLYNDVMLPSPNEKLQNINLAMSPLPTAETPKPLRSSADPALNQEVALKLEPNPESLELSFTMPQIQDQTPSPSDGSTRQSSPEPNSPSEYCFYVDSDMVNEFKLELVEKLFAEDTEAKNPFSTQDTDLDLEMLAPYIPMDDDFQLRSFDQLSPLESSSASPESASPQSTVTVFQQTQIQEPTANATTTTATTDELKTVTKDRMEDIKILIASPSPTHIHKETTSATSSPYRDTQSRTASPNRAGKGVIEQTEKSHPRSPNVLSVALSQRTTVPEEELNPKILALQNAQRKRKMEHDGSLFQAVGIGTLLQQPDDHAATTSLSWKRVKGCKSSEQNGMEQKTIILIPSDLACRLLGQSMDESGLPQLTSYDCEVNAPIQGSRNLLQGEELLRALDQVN
How it was run: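 VHL coexpressed and copurified with Elongin B and C (VCB). Compound preincubated 10 min with VHL in 50 mM Tris pH 7.5, 200 mM NaCl, 2 mM DTT, 1% DMSO. Polarization converted to percent binding against control wells; IC50 from four-parameter fit.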

Structure (SMILES)	Emax [1]	DC50 [2]	Kd [3]	IC50 [4]
Cc1ncsc1-c1ccc(CNC(=O)[C@@H]2C[C@@H](O)CN2C(=O)[C@@H](NC(=O)CCCCCOCCCCOCCCCOc2ccc(Nc3ncc(Br)c(NCCCN(C)C(=O)C4CCC4)n3)cc2)C(C)(C)C)cc1	90%	95 nM		
Cc1ncsc1-c1ccc(CNC(=O)[C@@H]2C[C@@H](O)CN2C(=O)[C@@H](NC(=O)COCCOCCOCCCCOc2ccc(Nc3ncc(Br)c(NCCCN(C)C(=O)C4CCC4)n3)cc2)C(C)(C)C)cc1	86%	71 nM		
C=Cc1cnc(Nc2ccc(OCCCOCCCCOCCCOCC(=O)N[C@H](C(=O)N3C[C@H](O)C[C@H]3C(=O)NCc3ccc(-c4scnc4C)cc3)C(C)(C)C)cc2)nc1NCCCN(C)C(=O)C1CCC1	96%	48 nM	130 nM	
Cc1ncsc1-c1ccc(CNC(=O)[C@@H]2C[C@@H](O)CN2C(=O)[C@@H](NC(=O)COCCCOCCCCOCCCOc2ccc(Nc3ncc(F)c(NCCCN(C)C(=O)C4CCC4)n3)cc2)C(C)(C)C)cc1	74%	282 nM	104 nM	
Cc1ncsc1-c1ccc(CNC(=O)[C@@H]2C[C@@H](O)CN2C(=O)[C@@H](NC(=O)COCCCOCCCCOCCCOc2ccc(Nc3ncc(Cl)c(NCCCN(C)C(=O)C4CCC4)n3)cc2)C(C)(C)C)cc1	96%	10 nM	10.4 nM	
Cc1ncsc1-c1ccc(CNC(=O)[C@@H]2C[C@@H](O)CN2C(=O)[C@@H](NC(=O)COCCOCCOCCOCCOCCOCCOc2ccc(Nc3ncc(Br)c(NCCCN(C)C(=O)C4CCC4)n3)cc2)C(C)(C)C)cc1	96%	34 nM		
CCc1cnc(Nc2ccc(OCCCOCCCCOCCCOCC(=O)N[C@H](C(=O)N3C[C@H](O)C[C@H]3C(=O)NCc3ccc(-c4scnc4C)cc3)C(C)(C)C)cc2)nc1NCCCN(C)C(=O)C1CCC1	77%	121 nM	275 nM	
CC[C@H](NC(=O)COCCCOCCCCOCCCOc1ccc(Nc2ncc(Br)c(NCCCN(C)C(=O)C3CCC3)n2)cc1)C(=O)N1C[C@H](O)C[C@H]1C(=O)NCc1ccc(-c2scnc2C)cc1	71%	864 nM		9900 nM
Cc1ncsc1-c1ccc(CNC(=O)[C@@H]2C[C@@H](O)CN2C(=O)[C@@H](NC(=O)CCOCCCOCCCOCCCOCCCOc2ccc(Nc3ncc(Br)c(NCCCN(C)C(=O)C4CCC4)n3)cc2)C(C)(C)C)cc1	96%	25 nM		
Cc1ncsc1-c1ccc(CNC(=O)[C@@H]2C[C@@H](O)CN2C(=O)[C@@H](NC(=O)COCCCCOc2ccc(Nc3ncc(Br)c(NCCCN(C)C(=O)C4CCC4)n3)cc2)C(C)(C)C)cc1		> 1000 nM		
Cc1ncsc1-c1ccc(CNC(=O)[C@@H]2C[C@@H](O)CN2C(=O)[C@@H](NC(=O)COCCCOCCCCOCCCOc2ccc(Nc3ncc(I)c(NCCCN(C)C(=O)C4CCC4)n3)cc2)C(C)(C)C)cc1	96%	3 nM	4 nM	
Cc1ncsc1-c1ccc(CNC(=O)[C@@H]2C[C@@H](O)CN2C(=O)[C@@H](NC(=O)COCCCCCOCCCCOCCCCOCCCCOCCCCCOc2ccc(Nc3ncc(Br)c(NCCCN(C)C(=O)C4CCC4)n3)cc2)C(C)(C)C)cc1	76%	292 nM		
Cc1ncsc1-c1ccc(CNC(=O)[C@@H]2C[C@@H](O)CN2C(=O)[C@@H](NC(=O)COCCOCCOCCOCCOc2ccc(Nc3ncc(Br)c(NCCCN(C)C(=O)C4CCC4)n3)cc2)C(C)(C)C)cc1	92%	103 nM		
Cc1ncsc1-c1ccc(CNC(=O)[C@@H]2C[C@@H](O)CN2C(=O)[C@@H](NC(=O)COCCOCCCCOCCCCOCCOc2ccc(Nc3ncc(Br)c(NCCCN(C)C(=O)C4CCC4)n3)cc2)C(C)(C)C)cc1	96%	6 nM		
Cc1cnc(Nc2ccc(OCCCOCCCCOCCCOCC(=O)N[C@H](C(=O)N3C[C@H](O)C[C@H]3C(=O)NCc3ccc(-c4scnc4C)cc3)C(C)(C)C)cc2)nc1NCCCN(C)C(=O)C1CCC1	89%	92 nM	270 nM	
Cc1ncsc1-c1ccc(CNC(=O)[C@@H]2C[C@@H](O)CN2C(=O)[C@@H](NC(=O)COCCCOCCCCOCCCOc2ccc(Nc3ncc(C4CC4)c(NCCCN(C)C(=O)C4CCC4)n3)cc2)C(C)(C)C)cc1	96%	65 nM	245 nM	
Cc1ncsc1-c1ccc(CNC(=O)[C@@H]2C[C@@H](O)CN2C(=O)[C@@H](NC(=O)COCCCOCCCCCOc2ccc(Nc3ncc(Br)c(NCCCN(C)C(=O)C4CCC4)n3)cc2)C(C)(C)C)cc1	79%	88 nM		
CCC[C@H](NC(=O)COCCCOCCCCOCCCOc1ccc(Nc2ncc(Br)c(NCCCN(C)C(=O)C3CCC3)n2)cc1)C(=O)N1C[C@H](O)C[C@H]1C(=O)NCc1ccc(-c2scnc2C)cc1	75%	288 nM		16000 nM
Cc1ncsc1-c1ccc(CNC(=O)[C@@H]2C[C@@H](O)CN2C(=O)[C@@H](NC(=O)CCCCCOCCOc2ccc(Nc3ncc(Br)c(NCCCN(C)C(=O)C4CCC4)n3)cc2)C(C)(C)C)cc1		> 1000 nM		
Cc1ncsc1-c1ccc(CNC(=O)[C@@H]2C[C@@H](O)CN2C(=O)[C@@H](NC(=O)COCCOCCOCCOCCOCCOc2ccc(Nc3ncc(Br)c(NCCCN(C)C(=O)C4CCC4)n3)cc2)C(C)(C)C)cc1	96%	29 nM		
Cc1ncsc1-c1ccc(CNC(=O)[C@@H]2C[C@@H](O)CN2C(=O)[C@@H](NC(=O)COCCCOCCCCOCCCOc2ccc(Nc3ncc(C4CCC4)c(NCCCN(C)C(=O)C4CCC4)n3)cc2)C(C)(C)C)cc1	70%	544 nM	1040 nM	
Cc1ncsc1-c1ccc(CNC(=O)[C@@H]2C[C@@H](O)CN2C(=O)[C@@H](NC(=O)COCCCOCCCCOCCCOc2ccc(Nc3nccc(NCCCN(C)C(=O)C4CCC4)n3)cc2)C(C)(C)C)cc1		> 1000 nM	725 nM	
Cc1ncsc1-c1ccc(CNC(=O)[C@@H]2C[C@@H](O)CN2C(=O)[C@H](C)NC(=O)COCCCOCCCCOCCCOc2ccc(Nc3ncc(Br)c(NCCCN(C)C(=O)C4CCC4)n3)cc2)cc1	34%	> 1000 nM		25000 nM
Cc1ncsc1-c1ccc(CNC(=O)[C@@H]2C[C@@H](O)CN2C(=O)[C@@H](NC(=O)COCCOCCOc2ccc(Nc3ncc(Br)c(NCCCN(C)C(=O)C4CCC4)n3)cc2)C(C)(C)C)cc1		> 1000 nM		
Cc1ncsc1-c1ccc(CNC(=O)[C@@H]2C[C@@H](O)CN2C(=O)[C@@H](NC(=O)COCCCOCCCCOCCCOc2ccc(Nc3ncc(Br)c(NCCCN(C)C(=O)C4CCC4)n3)cc2)C(C)C)cc1	88%	44 nM		5500 nM
Cc1ncsc1-c1ccc(CNC(=O)[C@@H]2C[C@@H](O)CN2C(=O)[C@@H](NC(=O)COCCCOCCCCOCCCOc2ccc(Nc3ncc(C(F)(F)F)c(NCCCN(C)C(=O)C4CCC4)n3)cc2)C(C)(C)C)cc1	96%	29 nM	13 nM	
Cc1ncsc1-c1ccc(CNC(=O)[C@@H]2C[C@@H](O)CN2C(=O)[C@@H](NC(=O)COCCCOCCCOc2ccc(Nc3ncc(Br)c(NCCCN(C)C(=O)C4CCC4)n3)cc2)C(C)(C)C)cc1		> 1000 nM		
Cc1ncsc1-c1ccc(CNC(=O)[C@@H]2C[C@@H](O)CN2C(=O)[C@@H](NC(=O)COCCOCCOCCOc2ccc(Nc3ncc(Br)c(NCCCN(C)C(=O)C4CCC4)n3)cc2)C(C)(C)C)cc1		> 1000 nM		
Cc1ncsc1-c1ccc(CNC(=O)[C@@H]2C[C@@H](O)CN2C(=O)[C@@H](NC(=O)COCCOCCCCOCCCCOCCOCCOc2ccc(Nc3ncc(Br)c(NCCCN(C)C(=O)C4CCC4)n3)cc2)C(C)(C)C)cc1	96%	3 nM		
